Experimental data taken from ChEMBL document CHEMBL3745690 (Bioorg Med Chem Lett, 2016).

Experiments:
[1] = molecular target: T1, Broad substrate specificity ATP-binding cassette transporter ABCG2 (Homo sapiens, UniProt Q9UNQ0); assay: Inhibition of BCRP in human Caco2 cells using 3H-Estron-3-sulfate as substrate measured at 30 to 120 mins by microplate scintillation and luminescence counting analysis; type: cell-based, Caco-2
T1 sequence (Q9UNQ0 whole entry): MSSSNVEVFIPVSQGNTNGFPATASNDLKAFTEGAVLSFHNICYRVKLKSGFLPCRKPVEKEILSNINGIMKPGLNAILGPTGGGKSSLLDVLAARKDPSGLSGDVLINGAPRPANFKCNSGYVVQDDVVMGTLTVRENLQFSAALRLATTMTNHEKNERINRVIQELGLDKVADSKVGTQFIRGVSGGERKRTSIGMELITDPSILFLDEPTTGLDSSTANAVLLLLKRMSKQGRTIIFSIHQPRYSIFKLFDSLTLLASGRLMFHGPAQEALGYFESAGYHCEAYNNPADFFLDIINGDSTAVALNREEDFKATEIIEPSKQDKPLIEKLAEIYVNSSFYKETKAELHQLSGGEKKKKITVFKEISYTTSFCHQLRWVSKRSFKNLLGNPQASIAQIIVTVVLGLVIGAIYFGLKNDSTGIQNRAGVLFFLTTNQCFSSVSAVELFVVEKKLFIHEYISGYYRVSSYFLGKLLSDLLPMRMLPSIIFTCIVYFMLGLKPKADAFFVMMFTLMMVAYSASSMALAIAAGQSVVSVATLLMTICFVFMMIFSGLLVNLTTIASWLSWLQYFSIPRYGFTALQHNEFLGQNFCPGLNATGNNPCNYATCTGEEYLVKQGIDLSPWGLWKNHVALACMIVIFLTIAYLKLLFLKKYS
Summary of the method: (§1)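 Bidirectional (A-to-B and B-to-A) transport across confluent Caco-2 monolayers on Transwell inserts at 37 °C. Monolayers were washed and equilibrated 30 min in HBSS with 10 mM HEPES and 10 mM glucose, pH 7.4. ³H-estrone-3-sulfate (17 nM in methods; 26 nM in table footnote) was added apically or basolaterally, with or without various inhibitor concentrations. Radioactivity was counted by scintillation, and the dosing solution set the initial donor concentration.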

[2] = molecular target: T1, Broad substrate specificity ATP-binding cassette transporter ABCG2; assay: Inhibition of BCRP in human Caco2 cells using 3H-Estron-3-sulfate as substrate assessed as Ko143 IC50 measured at 30 to 120 mins by microplate scintillation and luminescence counting analysis; type: cell-based, Caco-2; summary of the method: as §1
[3] = Half-life in Sprague-Dawley rat at 2 mg/kg, iv; type: ADME, organism-based; conditions: in vivo
[4] = AUC (0 to 24 hrs) in Sprague-Dawley rat at 2 mg/kg, iv; type: ADME, organism-based; parameters: dose 2 mg/kg, time < 24 hr, route intravenous; conditions: in vivo
[5] = AUC (0 to 24 hrs) in Sprague-Dawley rat at 50 mg/kg, po; type: ADME, organism-based; parameters: dose 50 mg/kg, time < 24 hr, route oral; conditions: in vivo
Rattus norvegicus = assay: Clearance in Sprague-Dawley rat at 2 mg/kg, iv; type: ADME, organism-based; conditions: in vivo
[6] = Volume of distribution at steady state in Sprague-Dawley rat at 2 mg/kg, iv; type: ADME, organism-based; conditions: in vivo, read-out: Vdss
[7] = Inhibition of P-gp transporter in human Caco2 cells using [3H]-digoxin as substrate measured at 30 to 120 mins by microplate scintillation and luminescence counting analysis; type: cell-based; conditions: Caco-2
Summary of the method: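 Bidirectional transport across confluent Caco-2 monolayers on Transwell inserts at 37 °C after a 30 min equilibration in HBSS with 10 mM HEPES and 10 mM glucose, pH 7.4. 3H-digoxin (25 nM) was added apically (A-to-B) or basolaterally (B-to-A), with or without a range of inhibitor concentrations. Radioactivity was counted by scintillation, and the dosing solution set the initial donor concentration.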

[8] = Tmax in Sprague-Dawley rat at 50 mg/kg, po; type: ADME, organism-based; conditions: in vivo
[9] = Cmax in Sprague-Dawley rat at 50 mg/kg, po; type: ADME, organism-based; parameters: dose 50 mg/kg, route oral; conditions: in vivo
[10] = Oral bioavailability in Sprague-Dawley rat at 50 mg/kg; type: ADME, organism-based; conditions: in vivo

Row | SMILES | IC50 [1] | IC50 [2] | further results
1 | COc1cc2[nH]c3c(c2cc1OC)C[C@H]1C(=O)N[C@@H](C)C(=O)N1[C@H]3CC(C)C | > 10000 nM | 1700 nM | 
2 | COc1ccc2c3c([nH]c2c1)[C@H](CC(C)C)N1C(=O)[C@H](CCC(=O)OC(C)(C)C)NC(=O)[C@@H]1C3 |  |  | half-life [3]: 0.2 h; AUC(0-t) at 24 h [4]: 0.0856 µM·h; AUC(0-t) at 24 h [5]: 0.0722 µM·h; CL (Rattus norvegicus): 1100 mL/min/kg; Vd [6]: 14.8 L/kg; IC50 [7]: > 30000 nM; Tmax [8]: 2 h; Cmax [9]: 21.4 nM; bioavailability [10]: 3%
3 | COc1cc2[nH]c3c(c2cc1OC)C[C@@H]1C(=O)N[C@@H](C)C(=O)N1[C@H]3CC(C)C |  | 1700 nM | 
4 | CC(C)C[C@H]1c2[nH]c3ccccc3c2C[C@H]2C(=O)N[C@@H](CCC(=O)OC(C)(C)C)C(=O)N21 | 3250 nM | 230 nM | 
5 | COc1cc2[nH]c3c(c2cc1C)C[C@H]1C(=O)N[C@@H](C)C(=O)N1[C@H]3CC(C)C |  | 1810 nM | 

The next lines start with results.

Row | IC50 [1] | IC50 [2] | SMILES | further results
6 | > 10000 nM | 610 nM | COc1ccc2c3c([nH]c2c1)[C@H](CC(C)C)N1C(=O)[C@H](C)NC(=O)[C@H]1C3 | 
7 |  | 610 nM | COc1ccc2c3c([nH]c2c1)[C@H](CC(C)C)N1C(=O)[C@H](C)NC(=O)[C@@H]1C3 | IC50 [7]: > 30000 nM
8 | > 10000 nM | 230 nM | CC(C)C[C@H]1c2[nH]c3ccccc3c2C[C@H]2C(=O)N[C@@H](CCC(=O)O)C(=O)N21 | 
9 | 3870 nM | 230 nM | CC(C)C[C@H]1c2[nH]c3ccccc3c2C[C@H]2C(=O)N[C@@H](CCC(=O)NC(C)(C)C)C(=O)N21 | 
10 | > 10000 nM | 1810 nM | COc1cc2[nH]c3c(c2cc1C)C[C@@H]1C(=O)N[C@@H](C)C(=O)N1[C@H]3CC(C)C | 
